These results are taken from ChEMBL document CHEMBL1138632, “Identification and structure-activity relationship studies of 3-methylene-2-norbornanone as potent anti-proliferative agents presumably working through p53 mediated apoptosis” (2004).

Assay [1] deals with CAKI-1. As to the kind of experiment: Fold selectivity expressed as ratio of LC50 for Caki cells with non-mutant p53 to LC50 for C33A cells with a mutation at Cys 273. Type of assay: functional, Homo sapiens. The method in brief:
(§1)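 Selectivity is the fold ratio of the Caki-1 (wild-type p53) LC50 to the mutant-p53 line LC50 (C33A or Ramos RA1). LC50s come from the 72 h anti-proliferation assay in RPMI/10% FBS, 0.001–100 range. Values are means of three experiments.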

Assay [2] has as its system CAKI-1. As to the kind of experiment: Fold selectivity expressed as ratio of LC50 for Caki cells with non-mutant p53 to LC50 for Ramos RA1 cells with a mutation at Asp 254. Type of assay: functional, Homo sapiens. The method in brief: as §1
Assay [3] has as its system CAKI-1. As to the kind of experiment: Lethal concentration required to kill 50% Caki-1 cells of the human renal carcinoma with non-mutant wt p53. The following applies: read-out: LC50 (the source's name). The format is functional. The method in brief:
(§2)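 Cells (Caki-1 renal carcinoma with wild-type p53 as negative control; C33A cervical and Ramos RA1 lymphocyte lines with mutant p53) plated sub-confluent at 1 × 10⁵ cells/mL in RPMI with 10% FBS. Compounds added at 0.001–100 for 72 h, with a positive control and a vehicle negative control. LC50 is the concentration killing 50% of cells.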

Assay [4] can be described thus: Lethal concentration required to kill 50% Ramos RA1 cells of the human lymphocyte with a mutation at Asp 254. Type of assay: functional. The following applies: read-out: LC50 (the source's name). In outline:
as §2

Turning to `C=C1C(=O)C2(CS(=O)(=O)NCc3ccc(OC)cc3)CCC1C2(C)C` (stereo not drawn), the values for the Fold selectivity in assay [1] and in assay [2] were 1.93 and 2.72, respectively. Moreover, the CC50 was 190 µM in assay [3] and 69.9 µM in assay [4].
On the same counts, the results for `C=C1C(=O)C2(CS(=O)(=O)Nc3ccc(OC)cc3)CCC1C2(C)C` (stereo not drawn) are 8.51, 8.98, 114 µM and 12.7 µM.
On the same counts, the results for `C=C1C(=O)C2(C(=O)O)CCC1C2(C)C` (stereo not drawn) are 1.15, 1.46, 515 µM and 353 µM.
Taken in the same sequence, the figures for `C=C1CCOC1=O` [TULIPALINE A] were 1.13, 1.41, 55.4 µM and 39.3 µM.
For `C=C1C(=O)C2CCC1C2` (stereo not drawn), the Fold selectivity in assay [1] is reported as 29.7; in assay [2], 13.16. In addition, the CC50 in assay [3] came to 109 µM; in assay [4] it was 8.28 µM.
On the same counts, the results for `CC(C)=C1CC[C@H](C)CC1=O` are 1.83, 1.29, 657 µM and 509 µM.
On the same counts, the results for `C=C1C2CCC(C2)C1O` (stereo not drawn) are 3.9, 1, 805 µM and 805 µM.
Taken in the same sequence, the figures for `C=C1CCc2ccccc2C1=O` were 1.1, 2.37, 30.6 µM and 12.9 µM.
Consider `C=C1C(=O)C2(C(=O)NCc3ccc(OC)cc3)CCC1C2(C)C` (stereo not drawn), for which the values for the Fold selectivity in assay [1] and in assay [2] were 7.31 and 7.55, respectively. The CC50 was found to be 120 µM in assay [3] and 15.9 µM in assay [4].
Turning to `C=C1CC2CCC1C2` (stereo not drawn), the CC50 in assay [3] and in assay [4] was over 924 µM throughout.
As for `C=C1C(=O)C2(C(=O)OC)CCC1C2(C)C` (stereo not drawn), the results for the Fold selectivity in assay [1] and in assay [2] were 1.54 and 1.36, respectively. For the same molecule, the CC50 was 36 µM in assay [3] and 26.4 µM in assay [4].
On the same counts, the results for `C=C1C(=O)C2(C(=O)Nc3ccc(OC)cc3)CCC1C2(C)C` (stereo not drawn) are 7.11, 7.55, 108 µM and 14.3 µM.
Consider `C=C1C2=NS(=O)(=O)CC23CCC1C3(C)C` (stereo not drawn), for which the Fold selectivity in assay [1] is listed as 6.36; in assay [2], 7.57. Besides, the figures for the CC50 in assay [3] and in assay [4] were 15.9 µM and 2.1 µM, respectively.
On the same counts, the results for `C=C1C(=O)[C@@]2(C)CC[C@H]1C2(C)C` are 3.29, 1, 609 µM and 609 µM.
On the same counts, the results for `C=C1C(=O)C2(C(=O)NCC(C)C)CCC1C2(C)C` (stereo not drawn) are 8.07, 7.95, 171 µM and 21.5 µM.
On the same counts, the results for `C=C1Cc2cc(OC)ccc2C1=O` are 1.45, 9.53, 30.5 µM and 3.2 µM.
Consider `COc1ccc(/C=C/c2nc(NCCCN(C)C)c3ccccc3n2)cc1`, for which the Fold selectivity stood at 0.69 in assay [1] and 0.65 in assay [2]. Also, the CC50 was found to be 9.3 µM in assay [3] and 14.3 µM in assay [4].
In the case of `O=C1CC2CCC1C2` (stereo not drawn), the CC50 in assay [3] and in assay [4] was over 618 µM in each case.
Consider `C=C1C(=O)C2(CS(=O)(=O)NCC(C)C)CCC1C2(C)C` (stereo not drawn), for which the Fold selectivity came to 1.95 in assay [1] and 2.13 in assay [2]. Also, the CC50 in assay [3] came out at 334 µM; in assay [4] it was 157 µM.
On the same counts, the results for `C=C1C(=O)C2CC1C1CCCC21` (stereo not drawn) are 10.15, 7.74, 271 µM and 35 µM.
On to `C=C1CCc2cc(OC)c(OC)cc2C1=O`, for which the Fold selectivity in assay [1] came to 0.7; in assay [2], 3.24. The CC50 was determined as 15.9 µM in assay [3] and 4.9 µM in assay [4].
Taken in the same sequence, the figures for `C=C1CCc2cc(OC)ccc2C1=O` were 0.65, 9, 16.2 µM and 1.8 µM.
With `O=C1C2CCN(CC2)C1(CO)CO`, the results for the Fold selectivity in assay [1] and in assay [2] were 6.4 and 9.42, respectively. For the same molecule, the values for the CC50 in assay [3] and in assay [4] were 162 µM and 17.2 µM, respectively.
On the same counts, the results for `C=C1C(=O)C2CCC1(C)C2(C)C` (stereo not drawn) are 1, 1, 609 µM and 609 µM.
With `C=C1/C(=N/O)C2CCC1C2` (stereo not drawn), in assay [3], the CC50 was over 728 µM.
